Laboratory results from PubChem BioAssay.
Calls of active or inactive are those of the source.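 The calls were made as follows, unless noted: active = viability at or under a set limit in both replicates, limit being median viability minus 3 SD (cut at about 48% in these data, passing the limit was not always enough); inconclusive = at or under the limit in just one replicate; inactive = at or above the limit in both replicates.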

Tests used:
[1] = reducers of endogenous Her2 protein level, primary screen, SKBR3 breast tumor cells, AlphaScreen, ATP viability (AID 461;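 active = Her2 level under about 52% in both replicate screens, with viability over 70% of control, limit read from the data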;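 as to Her2 level: lower value means less Her2 protein in the cells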;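 as to viability: percent of carrier control wells set as 100% viability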); conditions: 18-24 h, measured here: SKBR3 viability, ATP luminescence, at 10 µM
[2] = biological target: Receptor tyrosine-protein kinase erbB-2 (Homo sapiens) (UniProt P04626); experiment: as above; conditions: 18-24 h, at 10 µM, stronger effect = lower value
Sequence of Receptor tyrosine-protein kinase erbB-2 (Homo sapiens) (P04626 whole entry, looked up): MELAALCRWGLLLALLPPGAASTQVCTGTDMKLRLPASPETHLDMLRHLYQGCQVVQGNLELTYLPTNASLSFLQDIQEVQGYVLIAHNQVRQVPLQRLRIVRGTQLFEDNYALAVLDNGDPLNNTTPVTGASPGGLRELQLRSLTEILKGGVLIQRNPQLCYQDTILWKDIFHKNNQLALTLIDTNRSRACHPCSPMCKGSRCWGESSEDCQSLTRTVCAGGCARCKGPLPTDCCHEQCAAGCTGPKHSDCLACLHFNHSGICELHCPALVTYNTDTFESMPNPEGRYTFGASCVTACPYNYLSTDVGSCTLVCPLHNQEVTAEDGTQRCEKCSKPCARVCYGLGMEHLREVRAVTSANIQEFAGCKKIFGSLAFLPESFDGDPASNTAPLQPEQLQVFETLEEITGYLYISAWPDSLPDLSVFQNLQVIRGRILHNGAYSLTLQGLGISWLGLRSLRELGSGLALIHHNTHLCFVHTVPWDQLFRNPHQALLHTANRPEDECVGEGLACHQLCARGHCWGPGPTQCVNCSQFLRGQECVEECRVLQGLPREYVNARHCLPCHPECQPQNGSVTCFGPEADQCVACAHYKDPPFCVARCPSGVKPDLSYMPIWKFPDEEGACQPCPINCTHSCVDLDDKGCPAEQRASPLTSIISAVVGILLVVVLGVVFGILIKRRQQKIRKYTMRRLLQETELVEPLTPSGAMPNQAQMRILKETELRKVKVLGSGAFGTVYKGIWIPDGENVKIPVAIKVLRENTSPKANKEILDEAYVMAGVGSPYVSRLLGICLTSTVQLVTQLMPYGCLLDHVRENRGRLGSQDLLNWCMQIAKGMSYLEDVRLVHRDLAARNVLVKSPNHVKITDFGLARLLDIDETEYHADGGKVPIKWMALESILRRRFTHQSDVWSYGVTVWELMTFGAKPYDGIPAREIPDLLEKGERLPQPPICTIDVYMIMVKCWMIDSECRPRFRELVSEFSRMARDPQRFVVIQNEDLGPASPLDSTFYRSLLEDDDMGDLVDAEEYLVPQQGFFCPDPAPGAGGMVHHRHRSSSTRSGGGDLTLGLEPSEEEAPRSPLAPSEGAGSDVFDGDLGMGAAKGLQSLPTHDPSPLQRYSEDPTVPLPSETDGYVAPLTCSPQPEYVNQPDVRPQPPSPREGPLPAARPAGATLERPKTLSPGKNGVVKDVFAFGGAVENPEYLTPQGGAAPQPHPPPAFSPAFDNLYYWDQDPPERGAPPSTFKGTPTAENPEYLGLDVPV

[3] = SK-BR-3 cell growth inhibitors, pilot screen, 24 h, human (AID 572;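 active = viability at or below 10% of carrier control in both of two separate runs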;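 also: compound exposure lasted between 18 and 24 h rather than exactly 24 h; 100% = carrier-treated control wells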); conditions: SK-BR-3 viability, CellTiter-Glo luminescence, at 10 µM, stronger effect = lower value
[4] = HUVEC growth inhibition – cell-based, human, primary screen (AID 575;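 active = viability at or below 30% in both replicate assays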;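 also: 100% = median of untreated cell wells with 0.1% DMSO on each plate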); conditions: HUVEC proliferation, CellTiter-Glo luminescence, 72 h; at 10 µM; stronger effect = lower value
Method in brief: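 system = HUVEC primary cells | amount = 1250 cells/well | buffer or medium = supplemented EBM, 2% fetal bovine serum | dosing = single-point 10 µM, DMSO 0.1% final | times = 72 h compound incubation | detection = CTG luminescence | read-out = % viability relative to median vehicle-well signal on each plate | control set = vehicle and MePR control wells | format = collagen-coated 384-well format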

[5] = growth inhibitors of H69AR lung tumor, primary screen, human, duplicate replicates (AID 580); conditions: H69AR lung tumor cells viability, ATP luminescence, 72 h; at 10 µM; stronger effect = lower value;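 also: 100% = mean luminescence of untreated wells and 0% = no signal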
[6] = reversal of MRP1-mediated doxorubicin resistance, pilot screen, H69AR cells, doxorubicin co-treatment (AID 601;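 active = viability loss from added drug above about 55%, and viability with drug at most 40%, in both replicates, limit read from the data, passing the limit was not always enough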); conditions: CellTiter-Glo, 72 h, at 10 µM; for differential viability (reversal): stronger effect = higher value
[7] = 384-well plate pilot, post-Golgi transport modulator project, inhibition of yeast transport mutant growth (AID 636; in the data active = inhibition above about 31%); conditions: absorbance 615 nm, about 18 h, stronger effect = higher value
[8] = growth suppression of yeast trafficking mutant, preliminary HTS, modulators of trafficking downstream of Golgi apparatus project, 1536-format plate, OD 615 nm (AID 637; in the data active = inhibition above about 30%); conditions: yeast transport mutant growth, absorbance 615 nm, 18 h; stronger effect = higher value
[9] = H69AR cells + 2 uM doxorubicin, measured here: viability with 2 uM doxorubicin, stronger effect = lower value
[10] = H69AR cells, compound alone cytotoxicity

SMILES	viability [1] [%]	Her2 level [2]	viability [3]	viability [4]	viability [5]	differential viability (reversal) ([6]; H69AR cells + 2 uM doxorubicin)	viability [6, 9] [%]	viability [6, 10] [%]	inhibition [7]	inhibition [8]
Cn1c(SCC(N)=O)nnc1C1CCN(S(=O)(=O)c2ccccc2C(F)(F)F)CC1	114	97.5% (inactive)	114% (inactive)	112% (inactive)	104% (inactive)	7.31% (inactive)	96.5	104	-7.03% (inactive)	-0.33% (inactive)
O=C(Nc1cccc(Cl)c1)N1CCN(c2ncccn2)CC1	100	94.5% (inactive)	100% (inactive)	124% (inactive)	104% (inactive)	17.4% (inactive)	86.7	104	0.27% (inactive)	-6.51% (inactive)
CCS(=O)(=O)N1CCCC(C(=O)NCc2cccc(OC)c2)C1 (stereo not given)	106	108% (inactive)	106% (inactive)	98.1% (inactive)	96.6% (inactive)	-4.98% (inactive)	102	96.6	-5.2% (inactive)	5.41% (inactive)
CC(=O)Nc1ccccc1OCc1nnc(-c2cccs2)o1	97	93% (inactive)	97% (inactive)	82.1% (inactive)	98.1% (inactive)	15.9% (inactive)	82.1	98.1	-2.86% (inactive)	-3.97% (inactive)
[N-]=[N+]=CC(=O)CC(c1ccccc1)N1C(=O)c2ccccc2C1=O (stereo not given)	93.5	106% (inactive)	93.5% (inactive)	97.8% (inactive)	103% (inactive)	5.81% (inactive)	97	103	-0.91% (inactive)	-4.29% (inactive)
COc1cc(C)c(-c2cc(C(=O)O)c(C)o2)cc1C(C)C	99.5	88% (inactive)	99.5% (inactive)	95.7% (inactive)	91.8% (inactive)	6.8% (inactive)	85	91.8	-3.87% (inactive)	-5.4% (inactive)
CC(C)c1nnc(NC(=O)c2cnccn2)s1	87.5	88.5% (inactive)	87.5% (inactive)	104% (inactive)	92.2% (inactive)	-0.1% (inactive)	92.3	92.2	-3.65% (inactive)	-2.46% (inactive)
O=C(CCCc1cccs1)Nc1nc2c(s1)CCCC2	86.5	74% (inactive)	86.5% (inactive)	55.3% (inactive)	84.5% (inactive)	2.73% (inactive)	81.7	84.5	-9.19% (inactive)	0.82% (inactive)
CCN(CC)CCOC(=O)c1c(C)oc2ccc(O)cc12	102	109% (inactive)	102% (inactive)	89.7% (inactive)	95% (inactive)	3.9% (inactive)	91.1	95	-0.53% (inactive)	-6.94% (inactive)
CC1CCN(CCn2c(=S)[nH]c3ncccc3c2=O)CC1	98.5	95% (inactive)	98.5% (inactive)	78.6% (inactive)	104% (inactive)	9.6% (inactive)	93.9	104	-2.89% (inactive)	0.83% (inactive)
O=C(CN(CCc1ccccc1)C(=O)CN1C(=O)COc2ccccc21)NCc1ccco1	88.5	87.5% (inactive)	88.5% (inactive)	102% (inactive)	78.6% (inactive)	0.605% (inactive)	78	78.6	-0.65% (inactive)	-1.15% (inactive)
CCOC(=O)Cn1nc(-c2ccc(C)cc2)ccc1=O	99	115% (inactive)	99% (inactive)	94.1% (inactive)	100% (inactive)	15.4% (inactive)	84.6	100	-5.32% (inactive)	7.21% (inactive)
COc1ccccc1Oc1coc2c(CN3CCN(C)CC3)c(O)ccc2c1=O	102	111% (inactive)	102% (inactive)	96.1% (inactive)	99.5% (inactive)	14.9% (inactive)	84.7	99.5	-1.82% (inactive)	1% (inactive)
COc1ccc(OC)c(CNC(=O)COc2cc(=O)n(C)c3ccccc23)c1	82	86.5% (inactive)	82% (inactive)	105% (inactive)	88% (inactive)	2.97% (inactive)	85	88	2.31% (inactive)	-4.67% (inactive)
CCOC(=O)CSc1nnc([C@H](C)NC(=O)OC(C)(C)C)o1	104	97% (inactive)	104% (inactive)	107% (inactive)	106% (inactive)	20.2% (inactive)	85.7	106	-5.58% (inactive)	-10.2% (inactive)
COc1ccccc1NC(=O)c1cc2n(n1)C(C(F)(F)F)CC(c1ccc3c(c1)OCO3)N2 (stereo not given)	85	95% (inactive)	85% (inactive)	47.7% (inactive)	73.3% (inactive)	-13.8% (inactive)	87.1	73.3	-4.03% (inactive)	-3.33% (inactive)
